Measured values of several laboratories.
Lines come from different studies, so protocols differ.
Target: 5-hydroxytryptamine receptor 2A (HTR2A, Homo sapiens, UniProt P28223)
Effect on: ligand displacement

| Compound | test | setting | inhibition [%] |
| --- | --- | --- | --- |
| O=C1N=C(N2CCCCN2)S/C1=C\c1ccc(F)cc1O | radioligand | 10 µM | 17 |
| CN1CCN(CCCOc2ccc(=O)n(-c3ccc(Cl)c(Cl)c3)n2)CC1 | – | 1 µM | 34.9 |
| Oc1cccc(Nc2nc(-c3ccc(F)cc3F)cs2)c1 | radioligand | 10 µM | 67 |
| CCCNc1nc2ccccc2n1Cc1ccc(Cl)cc1 | – | 10 µM | 59.8 |
| C#CCOCCOCCOc1ccc2c3c1C1CCCC1N3CCNC2 (racemic) | radioligand | 10 µM | ~70 |
| O=C(c1ccc(Cl)cc1)N(Cc1ccccc1)C1CCCCC1 | radioligand | 10 µM | 14.5 |
| N#Cc1cc(Cn2c(N3CCCC3)nc3ccccc32)ccc1F | – | 10 µM | 5.32 |
| COc1cc2c3c(c1OC)-c1cc4c(cc1CC3N(C)CC2c1ccccc1)OCO4 (stereo not shown) | radioligand | 10 µM | < 50 |
| COc1ccc(-n2nc(OCCCN3CCCCC3)ccc2=O)cc1 | – | 1 µM | 49.4 |
| CCN(CC)c1ccc(C2Nc3ccc(C(=O)c4ccccc4)cc3NC3=C2C(=O)CC(C)(C)C3)cc1 (stereo not shown) | radioligand | 10 µM | -10 |
